Experiments:
D(3) dopamine receptor = D(3) dopamine receptor (Homo sapiens, UniProt P35462); test: Displacement of [3H]spiperone from human Dopamine receptor D3 expressed in CHO cells; assay type: cell-based
Summary of the method: (§1)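 Membranes from CHO cells stably expressing human D2short, D3 or D4.4 receptor, 5-25 µg protein/tube, competing against [3H]spiperone. Eight concentrations in triplicate, 2-4 independent experiments. Sigmoid nonlinear fit gives IC50, converted to Ki by Cheng-Prusoff; reported as mean ± SEM; Hill slopes fit a one-site model.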

D(4) dopamine receptor [1] = target: T1, D(4) dopamine receptor (Homo sapiens, UniProt P21917); test: (§2) Effective dose was measured by the stimulation of mitogenesis at dopamine D4.2 receptor; assay type: functional
T1 sequence (P21917 whole entry): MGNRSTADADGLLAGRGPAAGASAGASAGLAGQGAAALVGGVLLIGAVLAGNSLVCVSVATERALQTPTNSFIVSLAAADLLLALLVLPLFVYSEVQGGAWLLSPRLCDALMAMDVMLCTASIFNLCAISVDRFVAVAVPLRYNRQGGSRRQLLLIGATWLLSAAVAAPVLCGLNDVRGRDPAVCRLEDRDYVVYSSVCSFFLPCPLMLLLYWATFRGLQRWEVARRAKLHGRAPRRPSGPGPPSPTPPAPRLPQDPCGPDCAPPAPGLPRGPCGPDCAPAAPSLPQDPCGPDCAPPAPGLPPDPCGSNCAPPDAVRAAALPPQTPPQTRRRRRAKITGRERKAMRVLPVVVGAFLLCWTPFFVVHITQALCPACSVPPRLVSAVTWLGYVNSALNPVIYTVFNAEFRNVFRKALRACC
Summary of the method: (§3)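 CHO10001A cells stably expressing human D4.2 receptor, seeded at 10 000 cells/well and grown 75 h in medium with 10% FCS. Cells rinsed with serum-free medium, then given seven concentrations (final 0.001-1000 nM) for 16-18 h. [3H]thymidine 0.25 µCi/well added for 2 h at 37 °C, then filter harvest and counting. Quadruplicates, 6 experiments, normalized mean curve; EC50 from mean curves.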

D(2) dopamine receptor [2] = target: T2, D(2) dopamine receptor (Homo sapiens, UniProt P14416); test: Displacement of [3H]spiperone from human Dopamine receptor D2S expressed in CHO cells; assay type: cell-based; summary of the method: as §1
D(2) dopamine receptor [3] = target: T2, D(2) dopamine receptor; test: Displacement of [3H]spiperone from human Dopamine receptor D2L expressed in CHO cells; assay type: cell-based
[4] = target: T3, D(4) dopamine receptor (Homo sapiens) (UniProt P21917); test: Agonistic effect was measured by the stimulation of mitogenesis at dopamine D4.2 receptor; assay type: functional; summary of the method: as §3
T3 sequence (whole entry): T1 sequence (P21917 whole entry)

D(4) dopamine receptor [5] = target: T1, D(4) dopamine receptor; test: Displacement of [3H]spiperone from human Dopamine receptor D4.4 expressed in CHO cells; assay type: cell-based; summary of the method: as §1
D(1A) dopamine receptor [6] = target: T4, D(1A) dopamine receptor (Bos taurus, UniProt Q95136); test: Binding affinity against Dopamine receptor D1 from bovine striatal membranes using [3H]SCH-23390 as radioligand
Summary of the method: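 Bovine striatal membranes, 25 µg protein/tube, competing against [3H]SCH 23390 (Kd 0.27-0.32 nM). Eight concentrations in triplicate, 2-4 independent experiments. Sigmoid nonlinear fit gives IC50, converted to Ki by Cheng-Prusoff; reported as mean ± SEM.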

D(1A) dopamine receptor [7] = target: T4, D(1A) dopamine receptor; test: Displacement of [3H]SCH-23390 from Dopamine receptor D1 of bovine striatal membranes
[8] = target: T3, D(4) dopamine receptor (Homo sapiens); test: as §2; assay type: functional; summary of the method: as §3

T2 sequence (P14416 whole entry): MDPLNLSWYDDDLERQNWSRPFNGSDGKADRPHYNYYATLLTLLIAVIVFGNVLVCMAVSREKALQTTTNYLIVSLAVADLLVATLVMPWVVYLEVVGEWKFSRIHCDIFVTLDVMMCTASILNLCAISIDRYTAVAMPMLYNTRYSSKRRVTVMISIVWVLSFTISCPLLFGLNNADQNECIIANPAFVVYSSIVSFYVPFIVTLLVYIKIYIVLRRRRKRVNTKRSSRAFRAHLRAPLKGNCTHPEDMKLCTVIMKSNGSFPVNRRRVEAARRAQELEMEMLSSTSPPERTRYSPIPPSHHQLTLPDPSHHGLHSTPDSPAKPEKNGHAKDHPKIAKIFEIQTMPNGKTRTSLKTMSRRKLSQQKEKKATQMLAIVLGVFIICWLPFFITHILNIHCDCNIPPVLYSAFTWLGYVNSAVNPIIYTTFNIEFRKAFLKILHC
T4 sequence (Q95136 whole entry): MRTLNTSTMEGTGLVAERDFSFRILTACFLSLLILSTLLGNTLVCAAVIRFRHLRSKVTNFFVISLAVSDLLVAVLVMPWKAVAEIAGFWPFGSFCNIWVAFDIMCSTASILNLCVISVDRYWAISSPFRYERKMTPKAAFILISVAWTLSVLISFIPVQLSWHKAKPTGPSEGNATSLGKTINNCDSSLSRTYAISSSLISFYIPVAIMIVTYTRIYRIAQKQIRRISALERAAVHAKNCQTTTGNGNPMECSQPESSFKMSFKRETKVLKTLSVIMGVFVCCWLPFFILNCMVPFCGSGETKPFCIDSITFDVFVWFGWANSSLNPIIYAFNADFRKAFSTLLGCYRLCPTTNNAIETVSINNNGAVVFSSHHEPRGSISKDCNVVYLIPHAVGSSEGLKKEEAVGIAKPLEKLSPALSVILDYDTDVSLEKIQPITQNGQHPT
Chain of D(3) dopamine receptor (P35462 whole entry): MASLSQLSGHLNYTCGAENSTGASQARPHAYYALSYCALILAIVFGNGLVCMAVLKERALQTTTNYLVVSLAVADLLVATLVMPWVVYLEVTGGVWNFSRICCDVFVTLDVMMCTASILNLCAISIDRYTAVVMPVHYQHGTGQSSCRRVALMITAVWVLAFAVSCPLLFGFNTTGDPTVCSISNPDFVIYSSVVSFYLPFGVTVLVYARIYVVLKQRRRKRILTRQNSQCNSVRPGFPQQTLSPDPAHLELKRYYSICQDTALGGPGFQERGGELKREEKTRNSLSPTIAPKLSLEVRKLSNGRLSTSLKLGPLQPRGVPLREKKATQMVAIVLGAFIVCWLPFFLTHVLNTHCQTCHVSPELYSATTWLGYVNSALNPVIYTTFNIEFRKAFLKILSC

SMILES	Ki (D(3) dopamine receptor)	EC50 (D(4) dopamine receptor [1])	Ki (D(2) dopamine receptor [2])	Ki (D(2) dopamine receptor [3])	Effect [4]	Ki (D(4) dopamine receptor [5])	Ki (D(1A) dopamine receptor [6])	Ki (D(1A) dopamine receptor [7])	ED50 [8]
N#Cc1ccc2[nH]c(CN3CCN(c4ccc(F)cc4)CC3)cc2c1	15000 nM	9.4 nM	19000 nM	28000 nM	30%	1 nM	8600 nM		
N#Cc1ccc2cc(CN3CCN(c4ccccc4Cl)CC3)[nH]c2c1	920 nM					3.4 nM	1900 nM		
N#Cc1ccc2[nH]c(CN3CCN(c4ccc(Cl)cc4)CC3)cc2c1	13000 nM		7600 nM	7900 nM		2.1 nM	5300 nM		
N#Cc1ccc2[nH]c(CN3CCN(c4ccc(Cl)c(Cl)c4)CC3)cc2c1	20000 nM		36000 nM	43000 nM		7.5 nM	11000 nM		
N#Cc1ccc2[nH]cc(CN3CCN(c4ccc(Cl)c(Cl)c4)CC3)c2c1	870 nM		480 nM	790 nM		22 nM		450 nM	
N#Cc1ccc2[nH]c(CN3CCN(c4ccccc4)CC3)cc2c1	1700 nM		290 nM	3100 nM	35%	0.52 nM		13000 nM	1.5 nM
N#Cc1ccc2[nH]cc(CN3CCN(c4ccccc4Cl)CC3)c2c1	550 nM		540 nM	1400 nM		17 nM		510 nM	
N#Cc1ccc2cc(CN3CCN(c4ccccc4)CC3)[nH]c2c1	3100 nM		2500 nM	5600 nM		3.6 nM	5300 nM		
N#Cc1ccc2[nH]cc(CN3CCN(c4ccc(Cl)cc4)CC3)c2c1	6400 nM		2600 nM	4300 nM		29 nM		550 nM	
N#Cc1ccc2cc(CN3CCN(c4ccc(Cl)c(Cl)c4)CC3)[nH]c2c1	33000 nM		1400 nM	2000 nM		9 nM	880 nM		
N#Cc1ccc2[nH]c(CN3CCN(c4ccccc4Cl)CC3)cc2c1	1700 nM		950 nM	2300 nM		1.4 nM		7500 nM	
N#Cc1ccc2[nH]cc(CN3CCN(c4ccc(F)cc4)CC3)c2c1	5200 nM		1800 nM	2400 nM		110 nM		490 nM	
N#Cc1ccc2[nH]cc(CN3CCN(c4ccccc4)CC3)c2c1	4400 nM		3500 nM	34000 nM		50 nM		3000 nM	

— ChEMBL document CHEMBL1133533 (J Med Chem, 2000)
